Experimental data reported in ChEMBL document CHEMBL1144570, “C6-(N,N-butyl-methyl-heptanamide) derivatives of estrone and estradiol as inhibitors of type 1 17beta-hydroxysteroid dehydrogenase: Chemical synthesis and biological evaluation” (2007).
Calls of active or inactive are those of the source. No cut-off for these calls is given here.

How the values were obtained:
[1] = tested on: T47D; test: Decrease in cell growth of estrogen-starved ER expressing T47D cells after 10 days relative to control; format: functional, cell-based; conditions: Homo sapiens
Outline: (§1)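 Cells were moved to medium with insulin (50 ng/mL) and 5% dextran-coated charcoal-treated FBS to remove estrogens, then seeded at 3000 cells/well. After 48 h, inhibitor dilutions in growth medium were added, with medium replaced every 2 days. Cells were grown 10 days in triplicate. Growth was read with the CellTiter 96 AQueous assay and expressed as % of control (100%).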

[2] = target: T1, 17-beta-hydroxysteroid dehydrogenase type 1 (Homo sapiens) (UniProt P14061); test: Inhibition of 17beta-HSD1 overexpressed in homogenated HEK293 cells at 1 uM; format: cell-based
T1 sequence (whole entry): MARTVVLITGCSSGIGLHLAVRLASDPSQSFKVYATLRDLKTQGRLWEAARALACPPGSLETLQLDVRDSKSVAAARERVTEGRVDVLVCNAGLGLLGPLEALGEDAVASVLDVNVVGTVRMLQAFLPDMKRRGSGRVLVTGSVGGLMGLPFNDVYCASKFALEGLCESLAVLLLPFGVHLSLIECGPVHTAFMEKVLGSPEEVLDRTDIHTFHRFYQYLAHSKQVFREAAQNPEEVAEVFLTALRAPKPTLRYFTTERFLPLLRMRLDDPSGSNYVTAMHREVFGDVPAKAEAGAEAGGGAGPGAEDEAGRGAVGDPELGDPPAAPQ
Outline: (§2)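 Homogenate of HEK-293 cells overexpressing type 1 17β-HSD. Reductive conversion of E1 (100 nM) to E2 with NADH cofactor. Percent inhibition from one run in triplicate, SD < ±5%.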

[3] = target: T1, 17-beta-hydroxysteroid dehydrogenase type 1 (Homo sapiens); test: Inhibition of 17beta-HSD1 over-expressed in homogenated HEK293 cells at 0.1 uM; format: cell-based; outline: as §2
[4] = target: T1, 17-beta-hydroxysteroid dehydrogenase type 1 (Homo sapiens); test: Inhibition of 17beta-HSD1 over-expressed in intact HEK293 cells at 10 uM; format: cell-based
Outline: (§3)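 Transfected HEK-293 cells expressing type 1 17β-HSD were plated at 5000 cells/well. Inhibitors were added in ethanol and incubated 24 h. [4-14C]-E1 (60 nM) was then added for 15 min. Labelled E1 and E2 were extracted from the medium and quantified. Values are the mean of five experiments in quadruplicate, SD < ±8%.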

[5] = target: T1, 17-beta-hydroxysteroid dehydrogenase type 1 (Homo sapiens); test: Inhibition of 17beta-HSD1 over-expressed in intact HEK293 cells at 1 uM; format: cell-based; outline: as §3
[6] = target: T1, 17-beta-hydroxysteroid dehydrogenase type 1 (Homo sapiens); test: Inhibition of 17beta-HSD1 over-expressed in intact HEK293 cells at 0.1 uM; format: cell-based; outline: as §3
[7] = target: T1, 17-beta-hydroxysteroid dehydrogenase type 1 (Homo sapiens); test: Inhibition of 17beta-HSD1 over-expressed in intact T47D cells at 10 uM; format: cell-based
Outline: (§4)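 Intact T-47D cells, which express endogenous type 1 17β-HSD, were seeded at 3×10^4 cells/well in proliferation assay medium. After 48 h, [4-14C]-E1 (60 nM) and inhibitor in ethanol (0.5% v/v) were added in fresh medium for 24 h. Labelled E1 and E2 were extracted and quantified. Values are the mean of two experiments in triplicate, SD < ±5%.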

[8] = target: T1, 17-beta-hydroxysteroid dehydrogenase type 1 (Homo sapiens); test: Inhibition of 17beta-HSD1 over-expressed in intact T47D cells at 1 uM; format: cell-based; outline: as §4
[9] = target: T1, 17-beta-hydroxysteroid dehydrogenase type 1 (Homo sapiens); test: Inhibition of 17beta-HSD1 over-expressed in intact T47D cells at 0.1 uM; format: cell-based; outline: as §4
[10] = target: T2, 3-keto-steroid reductase/17-beta-hydroxysteroid dehydrogenase 7 (Homo sapiens) (UniProt P56937); test: Inhibition of 17beta-HSD7 over-expressed in intact HEK293 cells at 10 uM; format: cell-based
T2 sequence (whole entry): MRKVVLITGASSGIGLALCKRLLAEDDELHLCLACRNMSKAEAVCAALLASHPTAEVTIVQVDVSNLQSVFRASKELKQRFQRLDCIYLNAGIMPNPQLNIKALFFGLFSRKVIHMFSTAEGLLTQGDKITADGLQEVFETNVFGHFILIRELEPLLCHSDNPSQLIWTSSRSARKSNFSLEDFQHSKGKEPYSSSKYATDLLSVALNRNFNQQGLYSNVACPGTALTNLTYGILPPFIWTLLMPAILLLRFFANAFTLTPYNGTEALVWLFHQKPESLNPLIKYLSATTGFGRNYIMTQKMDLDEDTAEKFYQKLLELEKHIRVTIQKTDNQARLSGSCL
Outline: (§5)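 Intact transfected HEK-293 cells expressing type 7 17β-HSD. Inhibition of reductive conversion of E1 (60 nM) to E2. One run in triplicate, SD < ±5%.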

[11] = target: T2, 3-keto-steroid reductase/17-beta-hydroxysteroid dehydrogenase 7 (Homo sapiens); test: Inhibition of 17beta-HSD7 over-expressed in intact HEK293 cells at 1 uM; format: cell-based; outline: as §5
[12] = target: T3, Very-long-chain 3-oxoacyl-CoA reductase (Homo sapiens) (UniProt Q53GQ0); test: Inhibition of 17beta-HSD12 over-expressed in intact HEK293 cells at 10 uM; format: cell-based
T3 sequence (whole entry): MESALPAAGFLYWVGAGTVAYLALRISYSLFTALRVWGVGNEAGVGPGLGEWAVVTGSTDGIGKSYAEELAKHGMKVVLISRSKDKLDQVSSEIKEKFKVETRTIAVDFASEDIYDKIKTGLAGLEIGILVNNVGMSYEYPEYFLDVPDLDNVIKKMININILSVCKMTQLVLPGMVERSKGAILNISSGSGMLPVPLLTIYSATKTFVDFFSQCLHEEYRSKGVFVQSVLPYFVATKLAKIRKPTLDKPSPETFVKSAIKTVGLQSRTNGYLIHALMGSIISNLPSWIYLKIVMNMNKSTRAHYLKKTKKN
Outline: (§6)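 Transfected HEK-293 cells expressing type 12 17β-HSD were plated at 1.5×10^5 cells/well. Inhibitor in ethanol plus [4-14C]-E1 (60 nM) were added in fresh medium for 24 h. E1 to E2 conversion was quantified after steroid extraction. Values are the mean of two experiments in triplicate, SD < ±5%.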

[13] = target: T3, Very-long-chain 3-oxoacyl-CoA reductase (Homo sapiens); test: Inhibition of 17beta-HSD12 over-expressed in intact HEK293 cells at 1 uM; format: cell-based; outline: as §6
[14] = target: T1, 17-beta-hydroxysteroid dehydrogenase type 1 (Homo sapiens); test: Inhibition of 17beta-HSD1 over-expressed in intact HEK293 cells; format: cell-based
Outline: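 Transfected HEK-293 cells overexpressing type 1 17β-HSD, plated at 5000 cells/well, given ethanolic inhibitor solutions and incubated 24 h. [4-14C]-E1 (60 nM) then added for 15 min. Labelled E1 and E2 extracted from medium and quantified, giving percent inhibition of E1→E2 reduction at 10, 1 and 0.1 μM. Mean of five experiments in quadruplicate.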

[15] = tested on: MCF7; test: Decrease in cell growth of estrogen-starved ER expressing MCF7 cells at 1 uM relative to control after 10 days; format: functional, cell-based; conditions: Homo sapiens; outline: as §1
[16] = tested on: T47D; test: Increase in cell growth of estrogen-starved ER expressing T47D cells at 1 uM relative to control after 10 days; format: functional, cell-based; conditions: Homo sapiens; outline: as §1
[17] = tested on: T47D; test: Increase in cell growth of estrogen-starved ER expressing T47D cells at 0.1 uM relative to control after 10 days; format: functional, Homo sapiens; outline: as §1
[18] = tested on: T47D; test: Increase in cell growth of estrogen-starved ER expressing T47D cells at 0.01 uM relative to control after 10 days; format: functional, Homo sapiens; outline: as §1
[19] = tested on: MCF7; test: Increase in cell growth of estrogen-starved ER expressing MCF7 cells at 1 uM relative to control after 10 days; format: functional, Homo sapiens; outline: as §1
[20] = tested on: MCF7; test: Increase in cell growth of estrogen-starved ER expressing MCF7 cells at 0.01 uM relative to control after 10 days; format: functional, Homo sapiens; outline: as §1
[21] = tested on: T47D; test: Effect on cell proliferation of estrogen-starved ER expressing T47D cells at 1 uM relative to control after 10 days; format: functional, cell-based; conditions: Homo sapiens; outline: as §1
[22] = tested on: MCF7; test: Increase in cell growth of estrogen-starved ER expressing MCF7 cells at 10 nM relative to control after 10 days; format: functional, Homo sapiens; outline: as §1
[23] = tested on: T47D; test: Increase in cell growth of estrogen-starved ER expressing T47D cells at 10 nM relative to control after 10 days; format: functional, Homo sapiens; outline: as §1

SMILES | inhibition [2] [%] | inhibition [3] [%] | inhibition [4] [%] | inhibition [5] [%] | inhibition [6] [%] | inhibition [7] [%] | inhibition [8] [%] | inhibition [9] [%] | inhibition [10] [%] | inhibition [11] [%] | inhibition [12] [%] | inhibition [13] [%] | Activity [14] | also measured
CCCCN(C)C(=O)CCCCCC[C@@H]1C[C@@H]2[C@H](CC[C@]3(C)[C@@H](O)CC[C@@H]23)c2ccc(O)cc21 | 46 | 15 | 49 | 21 | 11 | 95 | 82 | 29 | 27 | 0 | 30 | 1 | – | Activity [1]: Active
C[C@]12CC[C@H]3C(=CCc4cc(O)ccc43)[C@@H]1CC[C@@H]2O | – | – | – | – | – | – | – | – | – | – | – | – | inactive | –
C[C@]12CC[C@@H]3c4ccc(O)cc4C=C[C@H]3[C@@H]1CC[C@@H]2O | – | – | – | – | – | – | – | – | – | – | – | – | inactive | –
C[C@]12CC[C@@H]3c4ccc(O)cc4[C@H](O)C[C@H]3[C@@H]1CC[C@@H]2O | – | – | – | – | – | – | – | – | – | – | – | – | inactive | –
C[C@]12CC[C@@H]3c4ccc(O)cc4C(=O)C[C@H]3[C@@H]1CC[C@@H]2O | – | – | – | – | – | – | – | – | – | – | – | – | inactive | –
CCCCN(C)C(=O)CCCCCC[C@@H]1C[C@@H]2[C@H](CC[C@]3(C)C(=O)CC[C@@H]23)c2ccc(O)cc21 | 23 | 12 | 31 | 20 | 8 | 92 | 57 | 19 | 31 | 7 | 40 | 0 | – | Activity [15]: Active
CCCCN(C)C(=O)CCCCCS[C@@H]1C[C@@H]2[C@H](CC[C@]3(C)[C@@H](O)CC[C@@H]23)c2ccc(O)cc21 | 74 | 33 | 63 | 45 | 11 | 95 | 82 | 31 | 25 | 9 | 22 | 0 | – | Activity [16]: Active; Activity [17]: 2.3; Activity [18]: 2.3
CCCCN(C)C(=O)CCCCCC[C@H]1C[C@@H]2[C@H](CC[C@]3(C)C(=O)CC[C@@H]23)c2ccc(O)cc21 | 16 | 3 | 14 | 5 | 3 | 71 | 19 | 7 | 29 | 5 | 44 | 3 | – | –
CCCCN(C)C(=O)CCCCCC[C@@H]1C[C@@H]2[C@H](CC[C@]3(C)[C@@H](O)CC[C@@H]23)c2cc(OC)c(O)cc21 | – | – | 28 | 15 | 13 | 81 | 32 | 11 | 17 | 0 | 22 | 0 | – | Activity [19]: 1.1; Activity [20]: 1.7; Activity [18]: 2.3; Activity [21]: inactive
C[C@]12CC[C@@H]3c4ccc(O)cc4CC[C@H]3[C@@H]1CC[C@@H]2O [ESTRADIOL] | – | – | – | – | – | – | – | – | – | – | – | – | – | Activity [22]: 1.8; Activity [23]: 3
CCCCN(C)C(=O)CCCCCC[C@H]1C[C@@H]2[C@H](CC[C@]3(C)[C@@H](O)CC[C@@H]23)c2ccc(O)cc21 | 17 | 9 | 15 | 11 | 3 | 74 | 21 | 9 | 24 | 11 | 30 | 1 | – | –
C[C@]12CC[C@@H]3c4ccc(O)cc4CC[C@H]3[C@@H]1CCC2=O | 59 | 19 | 83 | 38 | 8 | 93 | 85 | 36 | 0 | 0 | 0 | 0 | – | –
